According to ChEMBL document CHEMBL4325893, “Synthesis and antibacterial profiles of targeted triclosan derivatives” (2019):
≈ marks a conversion by molar mass, not a printed value.

Columns and labels:
[1] = test system: Staphylococcus aureus; assay: Antibacterial activity against Staphylococcus aureus ATCC 9144 after 18 hrs; format: functional; details: ATCC 9144, 18 h
Method in brief: (§1)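 Broth microdilution in Nutrient Broth No. 2; stocks in ethanol diluted to 0.01–128 µg/ml (triclosan) or 0.25–256 µg/ml (glycosides). Overnight 37 °C NB2 cultures diluted 1 in 10^4 in saline and added to the dilutions. Incubation at 37 °C with agitation, OD read every 15 min; MIC is the lowest concentration preventing any OD rise after 18 h.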

[2] = test system: Escherichia coli; assay: Antibacterial activity against Escherichia coli ATCC 8739 after 18 hrs; format: functional; details: ATCC 8739, 18 h; method in brief: as §1
[3] = test system: Escherichia coli; assay: Antibacterial activity against Escherichia coli NCTC 13216 after 18 hrs; format: functional; details: NCTC 13216, 18 h; method in brief: as §1
[4] = Antibacterial activity against Salmonella enterica subspecies enterica serotype Virchow NCTC 5742 after 18 hrs; format: functional, Salmonella enterica subsp. enterica serovar Virchow; details: NCTC 5742, 18 h; method in brief: as §1
[5] = Antibacterial activity against Salmonella enterica subspecies enterica serotype Dublin OCC 627 after 18 hrs; format: functional, Salmonella enterica subsp. enterica serovar Dublin; details: OCC 627, 18 h; method in brief: as §1
[6] = Antibacterial activity against Salmonella enterica subspecies enterica serotype Indiana OCC 597 after 18 hrs; format: functional, Salmonella enterica subsp. enterica serovar Indiana; details: OCC 597, 18 h; method in brief: as §1
[7] = test system: Enterococcus faecium; assay: Antibacterial activity against Enterococcus faecium ATCC 19434 after 18 hrs; format: functional; details: ATCC 19434, 18 h; method in brief: as §1
[8] = test system: Staphylococcus aureus; assay: Antibacterial activity against Staphylococcus aureus NCTC 13758 after 18 hrs; format: functional; details: NCTC 13758, 18 h; method in brief: as §1
[9] = test system: Klebsiella pneumoniae; assay: Antibacterial activity against Klebsiella pneumoniae ATCC 10031 after 18 hrs; format: functional; details: ATCC 10031, 18 h; method in brief: as §1
[10] = test system: Staphylococcus aureus; assay: Antibacterial activity against Staphylococcus aureus ATCC 6538P after 18 hrs; format: functional; method in brief: as §1
[11] = Antibacterial activity against Salmonella enterica subspecies enterica serotype Infantis OCC 2133 after 18 hrs; format: functional, Salmonella enterica subsp. enterica serovar Infantis; details: OCC 2133, 18 h; method in brief: as §1
[12] = test system: Staphylococcus saprophyticus; assay: Antibacterial activity against Staphylococcus saprophyticus ATCC 15305 after 18 hrs; format: functional; details: ATCC 15305, 18 h
Method in brief: (§2)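 Broth microdilution in Nutrient Broth No. 2. Ethanol stocks were diluted in broth to 0.01–128 µg/ml for triclosan and 0.25–256 µg/ml for glycosides. Overnight 37°C NB2 cultures were diluted 1 in 10^4 in saline and added to the wells. Plates were incubated at 37°C with OD read every 15 min after agitation. MIC was the lowest concentration giving no OD increase at 18 h.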

[13] = test system: Staphylococcus haemolyticus; assay: Antibacterial activity against Staphylococcus haemolyticus OCC 2223 after 18 hrs; format: functional; details: OCC 2223, 18 h; method in brief: as §2
[14] = test system: Serratia marcescens; assay: Antibacterial activity against Serratia marcescens OCC 217 after 18 hrs; format: functional; details: OCC 217, 18 h; method in brief: as §1
[15] = Antibacterial activity against Salmonella enterica subspecies enterica serotype Pullorum OCC 273 after 18 hrs; format: functional, Salmonella enterica subsp. enterica serovar Pullorum; details: OCC 273, 18 h; method in brief: as §1
[16] = test system: Escherichia coli; assay: Antibacterial activity against Escherichia coli ATCC 11775 after 18 hrs; format: functional; method in brief: as §1
[17] = Antibacterial activity against Enterobacter cloacae ATCC 13047 after 18 hrs; format: functional, Enterobacter cloacae subsp. cloacae; details: ATCC 13047, 18 h; method in brief: as §1
[18] = test system: Proteus mirabilis; assay: Antibacterial activity against Proteus mirabilis ATCC 12453 after 18 hrs; format: functional; details: ATCC 12453, 18 h; method in brief: as §1
[19] = test system: Staphylococcus aureus; assay: Antibacterial activity against Staphylococcus aureus OCC 104 after 18 hrs; format: functional; details: OCC 104, 18 h; method in brief: as §1
[20] = Antibacterial activity against Salmonella enterica subspecies enterica serotype Poona NCTC 4840 after 18 hrs; format: functional, Salmonella enterica subsp. enterica serovar Poona; details: NCTC 4840, 18 h; method in brief: as §1
[21] = test system: Aeromonas hydrophila; assay: Antibacterial activity against Aeromonas hydrophila OCC 778 after 18 hrs; format: functional; details: OCC 778, 18 h; method in brief: as §1
[22] = test system: Escherichia coli; assay: Antibacterial activity against Escherichia coli ATCC 25922 after 18 hrs; format: functional; details: ATCC 25922, 18 h; method in brief: as §1
[23] = test system: Escherichia coli; assay: Antibacterial activity against Escherichia coli ATCC 35218 after 18 hrs; format: functional; details: ATCC 35218, 18 h; method in brief: as §1
[24] = test system: Staphylococcus aureus; assay: Antibacterial activity against Staphylococcus aureus OCC 106 after 18 hrs; format: functional; details: OCC 106, 18 h; method in brief: as §1
[25] = test system: Salmonella typhimurium; assay: Antibacterial activity against Salmonella enterica subspecies enterica serotype typhimurium ATCC 14028 after 18 hrs; format: functional, Salmonella enterica subsp. enterica serovar Typhimurium; details: ATCC 14028, 18 h; method in brief: as §1
[26] = test system: Streptococcus viridans; assay: Antibacterial activity against Streptococcus viridans OCC 234 after 18 hrs; format: functional; details: OCC 234, 18 h; method in brief: as §2
[27] = test system: Citrobacter freundii; assay: Antibacterial activity against Citrobacter freundii 8090 after 18 hrs; format: functional; details: Citrobacter freundii, 8090, 18 h; method in brief: as §1
[28] = test system: Klebsiella aerogenes; assay: Antibacterial activity against Enterobacter aerogenes ATCC 13048 after 18 hrs; format: functional; details: ATCC 13048, 18 h; method in brief: as §1

MIC [1]: 8 to 16 µg/mL (≈ 17.7 to 35.4 µM)
MIC [2]: 16 to 64 µg/mL (≈ 35.4 to 142 µM)
MIC [3]: 16 to 64 µg/mL (≈ 35.4 to 142 µM)
MIC [4]: 32 to 64 µg/mL (≈ 70.8 to 142 µM)
MIC [5]: 32 to 64 µg/mL (≈ 70.8 to 142 µM)
MIC [6]: 32 to 64 µg/mL (≈ 70.8 to 142 µM)
MIC [7]: > 256 µg/mL
MIC [8]: 8 to 16 µg/mL (≈ 17.7 to 35.4 µM)
MIC [9]: 1 µg/mL (≈ 2.21 µM)
MIC [10]: 8 to 16 µg/mL (≈ 17.7 to 35.4 µM)
MIC [11]: 32 to 64 µg/mL (≈ 70.8 to 142 µM)
MIC [12]: 64 µg/mL (≈ 142 µM)
MIC [14]: > 256 µg/mL
MIC [15]: 32 to 64 µg/mL (≈ 70.8 to 142 µM)
MIC [16]: 16 to 64 µg/mL (≈ 35.4 to 142 µM)
MIC [17]: 32 µg/mL (≈ 70.8 µM)
MIC [18]: 32 µg/mL (≈ 70.8 µM)
MIC [19]: 8 to 16 µg/mL (≈ 17.7 to 35.4 µM)
MIC [20]: 32 to 64 µg/mL (≈ 70.8 to 142 µM)
MIC [21]: > 256 µg/mL
MIC [22]: 16 to 64 µg/mL (≈ 35.4 to 142 µM)
MIC [23]: 16 to 64 µg/mL (≈ 35.4 to 142 µM)
MIC [24]: 8 to 16 µg/mL (≈ 17.7 to 35.4 µM)
MIC [25]: 32 to 64 µg/mL (≈ 70.8 to 142 µM)
MIC [26]: > 256 µg/mL
MIC [27]: 64 µg/mL (≈ 142 µM)
MIC [28]: 128 µg/mL (≈ 283 µM)
Structure (SMILES): OC[C@H]1O[C@H](Oc2cc(Cl)ccc2Oc2ccc(Cl)cc2Cl)[C@H](O)[C@@H](O)[C@H]1O
MIC [13]: 16 µg/mL (≈ 35.4 µM)
